Test results reported in ChEMBL document CHEMBL4118202, “Chiral analogues of (+)-cyclazosin as potent α1B-adrenoceptor selective antagonist” (Bioorg Med Chem, 2018).

Columns and labels:
Rattus norvegicus [1] = species: Rattus norvegicus; experiment: Selectivity ratio of compound effect for antagonism of alpha1B adrenergic receptor in Wistar rat spleen to compound effect for antagonism of alpha1A adrenergic receptor in Wistar rat prostatic rat vas deferens
Outline: (§1)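 Ratio taken as the antilog of the difference between rat tissue pA2 or pKB values for the two subtypes (vas deferens α1A, spleen α1B, aorta α1D organ-bath antagonism).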

Rattus norvegicus [2] = species: Rattus norvegicus; experiment: Selectivity ratio of compound effect for antagonism of alpha1B adrenergic receptor in Wistar rat spleen to compound effect for antagonism of alpha1D adrenergic receptor in Wistar rat thoracic aorta; outline: as §1
Rattus norvegicus [3] = species: Rattus norvegicus; experiment: Selectivity ratio of compound effect for antagonism of alpha1D adrenergic receptor in Wistar rat thoracic aorta to compound effect for antagonism of alpha1A adrenergic receptor in Wistar rat prostatic rat vas deferens; outline: as §1
[4] = target: T1, Alpha-1A adrenergic receptor (Homo sapiens, UniProt P35348); experiment: Displacement of [3H]prazosin from human alpha1A adrenergic receptor expressed in CHO cell membranes after 30 mins by rapid filtration method
T1 sequence (P35348 whole entry): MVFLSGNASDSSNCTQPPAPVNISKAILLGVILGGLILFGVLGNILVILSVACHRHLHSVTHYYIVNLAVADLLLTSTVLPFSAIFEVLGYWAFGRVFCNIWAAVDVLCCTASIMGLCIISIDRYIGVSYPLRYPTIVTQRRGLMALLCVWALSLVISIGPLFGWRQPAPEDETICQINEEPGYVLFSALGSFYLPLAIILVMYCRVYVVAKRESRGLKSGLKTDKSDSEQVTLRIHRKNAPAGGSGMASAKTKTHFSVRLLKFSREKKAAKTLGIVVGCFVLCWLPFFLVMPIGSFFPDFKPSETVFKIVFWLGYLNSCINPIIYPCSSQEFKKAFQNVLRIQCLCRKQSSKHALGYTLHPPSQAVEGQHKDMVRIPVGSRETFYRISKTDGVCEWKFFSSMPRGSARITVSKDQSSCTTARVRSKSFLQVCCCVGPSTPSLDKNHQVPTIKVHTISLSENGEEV
Outline: (§2)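 Membranes (30 μg protein) from CHO cells stably transfected with the human α1a, α1b or α1d receptor. Incubated 30 min at 25 °C in 50 mM Tris-HCl pH 7.4 with 0.1–0.4 nM [3H]prazosin and competitor 1 pM–10 μM. Nonspecific binding defined by 10 μM phentolamine. Stopped by rapid filtration through PEI-treated filters. IC50 converted to Ki by Cheng-Prusoff; pKi from 2–3 experiments in triplicate.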

[5] = target: T2, Alpha-1B adrenergic receptor (Homo sapiens, UniProt P35368); experiment: Displacement of [3H]prazosin from human alpha1B adrenergic receptor expressed in CHO cell membranes after 30 mins by rapid filtration method; outline: as §2
T2 sequence (P35368 whole entry): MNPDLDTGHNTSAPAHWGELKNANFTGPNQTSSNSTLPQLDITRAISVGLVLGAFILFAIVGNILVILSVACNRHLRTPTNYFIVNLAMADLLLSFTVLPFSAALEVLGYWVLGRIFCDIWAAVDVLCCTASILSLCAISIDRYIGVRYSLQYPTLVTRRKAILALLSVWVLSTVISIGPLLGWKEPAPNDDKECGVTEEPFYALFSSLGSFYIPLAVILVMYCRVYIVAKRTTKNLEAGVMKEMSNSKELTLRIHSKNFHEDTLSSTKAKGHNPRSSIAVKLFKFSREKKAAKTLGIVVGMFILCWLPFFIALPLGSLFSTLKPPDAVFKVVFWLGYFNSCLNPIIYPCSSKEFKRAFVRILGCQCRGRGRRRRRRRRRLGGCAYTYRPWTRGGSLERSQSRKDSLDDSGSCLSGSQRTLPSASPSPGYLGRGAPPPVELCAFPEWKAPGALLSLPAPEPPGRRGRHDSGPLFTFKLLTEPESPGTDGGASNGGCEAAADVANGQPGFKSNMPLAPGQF

Homo sapiens [6] = species: Homo sapiens; experiment: Selectivity ratio of compound effect for displacement of [3H]prazosin from human alpha1B adrenergic receptor expressed in CHO cell membranes to compound effect for displacement of [3H]prazosin from human alpha1A adrenergic receptor expressed in CHO cell membranes
Outline: (§3)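 Ratio taken as the antilog of the difference between pKi values from [3H]prazosin displacement at human α1 subtypes expressed in CHO membranes.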

Homo sapiens [7] = species: Homo sapiens; experiment: Selectivity ratio of compound effect for displacement of [3H]prazosin from human alpha1B adrenergic receptor expressed in CHO cell membranes to compound effect for displacement of [3H]prazosin from human alpha1D adrenergic receptor expressed in CHO cell membranes; outline: as §3
Homo sapiens [8] = species: Homo sapiens; experiment: Selectivity ratio of compound effect for displacement of [3H]prazosin from human alpha1D adrenergic receptor expressed in CHO cell membranes to compound effect for displacement of [3H]prazosin from human alpha1A adrenergic receptor expressed in CHO cell membranes; outline: as §3
[9] = target: T3, Alpha-1A adrenergic receptor (Rattus norvegicus, UniProt P43140); experiment: Antagonist activity at alpha1A adrenergic receptor in Wistar rat prostatic rat vas deferens assessed as inhibition of noradrenaline-induced contraction preincubated for 30 mins followed by noradrenaline addition measured after 45 mins in presence of cocaine hydrochloride; format: functional; conditions: read-out: pA2 (converted)
T3 sequence (P43140 whole entry): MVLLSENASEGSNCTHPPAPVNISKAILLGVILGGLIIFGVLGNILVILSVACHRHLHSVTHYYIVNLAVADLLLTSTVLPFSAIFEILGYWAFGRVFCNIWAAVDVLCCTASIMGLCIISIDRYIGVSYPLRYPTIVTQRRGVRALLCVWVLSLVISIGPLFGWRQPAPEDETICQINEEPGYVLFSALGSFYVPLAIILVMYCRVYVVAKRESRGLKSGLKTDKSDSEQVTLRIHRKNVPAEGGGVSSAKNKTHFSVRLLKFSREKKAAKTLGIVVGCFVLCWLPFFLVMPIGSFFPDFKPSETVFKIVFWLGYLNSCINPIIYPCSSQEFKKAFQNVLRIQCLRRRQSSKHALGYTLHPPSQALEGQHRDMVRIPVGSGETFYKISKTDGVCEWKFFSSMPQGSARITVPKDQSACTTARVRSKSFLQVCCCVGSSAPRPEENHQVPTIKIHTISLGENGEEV
Outline: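 Prostatic rat vas deferens, 2 cm portions, held at 0.35 g in Tyrode (pH 7.4, 37 °C, 95% O2/5% CO2). Cocaine 10 μM added 20 min before the agonist. Tissue equilibrated 45 min and primed twice with 10 μM noradrenaline. Isotonic cumulative noradrenaline curves were run before and after 30 min antagonist. pA2 came from Schild plots (≥3 concentrations); otherwise pKB (van Rossum). n ≥ 4.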

| SMILES | Selectivity ratio (Rattus norvegicus [1]) | Selectivity ratio (Rattus norvegicus [2]) | Selectivity ratio (Rattus norvegicus [3]) | Ki [4] [nM] | Ki [5] [nM] | Selectivity ratio (Homo sapiens [6]) | Selectivity ratio (Homo sapiens [7]) | Selectivity ratio (Homo sapiens [8]) | Kb [9] [nM] |
| --- | --- | --- | --- | --- | --- | --- | --- | --- | --- |
| CCCN(CCC)c1nc(N2CCN(C(=O)c3ccco3)[C@@H]3CCCC[C@@H]32)nc2cc(OC)c(OC)cc12 | 1 | 1 | 1 | 1.86 | 0.129 | 15 | 0.5 | 29 |  |
| COc1cc2nc(N3CCN(C(=O)C(C)(C)C)[C@H]4CCCC[C@H]43)nc(N)c2cc1OC | 12 | 26 | 0.5 | 6.61 | 0.776 | 9 | 8 | 1 |  |
| CCCN(CCC)c1nc(N2CCN(C(=O)c3ccco3)[C@H]3CCCC[C@H]32)nc2cc(OC)c(OC)cc12 | 93 | 44 | 2 | 22.4 | 0.302 | 74 | 17 | 4 |  |
| COc1cc2nc(N3CCN(C(=O)C4COc5ccccc5O4)[C@H]4CCCC[C@H]43)nc(N)c2cc1OC (single isomer, unassigned; (-)) [CYCLODOXAZOSIN] | 81 | 32 | 3 |  |  |  |  |  | 200 |
| COc1cc2nc(N3CCN(C(=O)Cc4ccc5ccccc5c4)[C@H]4CCCC[C@H]43)nc(N)c2cc1OC | 30 | 15 | 2 | 17 | 1.17 | 14 | 2 | 8 |  |
| COc1cc2nc(N3CCN(C(C)=O)[C@H]4CCCC[C@H]43)nc(N)c2cc1OC | 1000 | 562 | 2 | 224 | 9.12 | 25 | 12 | 2 | 3020 |
| CCCCCC(=O)N1CCN(c2nc(N)c3cc(OC)c(OC)cc3n2)[C@@H]2CCCC[C@@H]21 | 9 | 15 | 0.6 | 5.75 | 0.912 | 6 | 4 | 2 |  |
| COc1cc2nc(N3CCN(C(C)=O)[C@@H]4CCCC[C@@H]43)nc(N)c2cc1OC | 72 | 4 | 20 | 9.12 | 0.741 | 12 | 0.2 | 60 | 44.7 |
| COc1cc2nc(N3CCN(C(=O)COc4c(OC)cccc4C(C)C)[C@H]4CCCC[C@H]43)nc(N)c2cc1OC | 0.8 | 0.3 | 3 | 0.871 | 0.151 | 6 | 3 | 2 | 151 |
| COc1cc2nc(N3CCN(C(=O)OCc4ccccc4)[C@H]4CCCC[C@H]43)nc(N)c2cc1OC | 457 | 141 | 3 | 5.5 | 0.38 | 14 | 11 | 1 | 776 |
| COc1cc2nc(N3CCN(C(=O)OCc4ccccc4)[C@@H]4CCCC[C@@H]43)nc(N)c2cc1OC | 9 | 0.3 | 31 | 0.501 | 0.191 | 3 | 0.2 | 13 | 16.2 |
